# Measured values taken from ChEMBL document CHEMBL1212938, “Inhibition of mycobacterial replication by pyrimidines possessing various C-5 functionalities and related 2'-deoxynucleoside analogues using in vitro and in vivo models” (J Med Chem, 2010).
# Calls of active or inactive are those of the source. No cut-off for these calls is given here.
# Legend:
# [1] = system: Mycobacterium tuberculosis; test: Antitubercular activity against Mycobacterium tuberculosis H37Ra after 6 days by microplate alamar blue assay; format: functional; conditions: 144 h
# Outline: (§1)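 MABA run in 7H9GC medium, with drug diluted from DMSO stocks made at 100× the highest final concentration. Final levels were 100, 50, 10, 5, 2.5 and 1 μg/mL in triplicate, and the experiment was done three times. Inoculum was 2.5 × 10⁵ CFU/mL final. Alamar Blue plus Tween-80 was added once bacteria-only control wells turned pink, from day 6 on, and plates were read visually and by fluorescence after 24 h. Visual MIC is the lowest concentration preventing the blue-to-pink change. Mean percent inhibition was taken relative to bacteria-only and medium-only wells.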
# [2] = system: Mycobacterium tuberculosis; test: Antitubercular activity against Mycobacterium tuberculosis H37Ra at 100 ug/ml after 6 days by microplate alamar blue assay; format: functional; conditions: 144 h; outline: as §1
# [3] = system: Mycobacterium tuberculosis; test: Antitubercular activity against Mycobacterium tuberculosis H37Ra at 50 ug/ml after 6 days by microplate alamar blue assay; format: functional; conditions: 144 h; outline: as §1
# [4] = system: Mycobacterium tuberculosis; test: Antitubercular activity against Mycobacterium tuberculosis H37Ra at 10 ug/ml after 6 days by microplate alamar blue assay; format: functional; conditions: 144 h; outline: as §1
# [5] = system: Mycobacterium tuberculosis; test: Antitubercular activity against Mycobacterium tuberculosis H37Ra at 1 ug/ml after 6 days by microplate alamar blue assay; format: functional; conditions: 144 h; outline: as §1
# [6] = Cytotoxicity against human HuH7 cells assessed as cell viability at 200 ug/ml after 2 days by XTT assay; format: cell-based; conditions: huh-7, 48 h
# Outline: (§2)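 Huh-7 cells seeded at 1 × 10⁵ cells/well and left to attach 6-8 h. Medium then replaced with compound at 200, 100, 50, 10 or 1 μg/mL, with a DMSO control, and incubated 2 days at 37 °C. Viability by XTT, absorbance read at 450-500 nm.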
# [7] = Cytotoxicity against human HuH7 cells assessed as cell viability at > 200 ug/ml after 2 days by [3H]thymidine incorporation assay; format: cell-based; conditions: huh-7, 48 h
# [8] = system: Staphylococcus aureus; test: Antibacterial activity against Staphylococcus aureus at 100 ug/ml after 16 to 20 hrs by broth microdilution method; format: functional, organism-based
# [9] = system: Staphylococcus epidermidis; test: Antibacterial activity against Staphylococcus epidermidis at 100 ug/ml after 16 to 20 hrs by broth microdilution method; format: functional, organism-based
# [10] = system: Enterococcus faecalis; test: Antibacterial activity against Enterococcus faecalis at 100 ug/ml after 16 to 20 hrs by broth microdilution method; format: functional, organism-based
# [11] = system: Bacillus subtilis; test: Antibacterial activity against Bacillus subtilis at 100 ug/ml after 16 to 20 hrs by broth microdilution method; format: functional, organism-based
# [12] = system: Streptococcus pneumoniae; test: Antibacterial activity against Streptococcus pneumoniae at 100 ug/ml after 16 to 20 hrs by broth microdilution method; format: functional, organism-based
# [13] = system: Streptococcus pyogenes; test: Antibacterial activity against Streptococcus pyogenes at 100 ug/ml after 16 to 20 hrs by broth microdilution method; format: functional, organism-based
# [14] = system: Listeria monocytogenes; test: Antibacterial activity against Listeria monocytogenes at 100 ug/ml after 16 to 20 hrs by broth microdilution method; format: functional, organism-based
# [15] = system: Salmonella typhimurium; test: Antibacterial activity against Salmonella Typhimurium at 100 ug/ml after 16 to 20 hrs by broth microdilution method; format: functional, organism-based; conditions: Salmonella enterica subsp. enterica serovar Typhimurium
# [16] = system: Escherichia coli; test: Antibacterial activity against Escherichia coli at 100 ug/ml after 16 to 20 hrs by broth microdilution method; format: functional, organism-based
# [17] = system: Proteus vulgaris; test: Antibacterial activity against Proteus vulgaris at 100 ug/ml after 16 to 20 hrs by broth microdilution method; format: functional, organism-based
# [18] = system: Pseudomonas aeruginosa; test: Antibacterial activity against Pseudomonas aeruginosa at 100 ug/ml after 16 to 20 hrs by broth microdilution method; format: functional, organism-based
# [19] = system: Mycobacterium tuberculosis; test: Antitubercular activity against Mycobacterium tuberculosis H37Ra at 5 ug/ml after 6 days by microplate alamar blue assay; format: functional; conditions: 144 h; outline: as §1
# [20] = Cytotoxicity against human HuH7 cells assessed as cell viability after 2 days by XTT assay; format: cell-based, Huh-7; conditions: for CC50 at 48 h: HuH7 cells; outline: as §2
# [21] = system: Mycobacterium tuberculosis; test: Antitubercular activity against Mycobacterium tuberculosis H37Ra infected in BALB/c mouse assessed as reduction of CFU counts in lungs at 50 mg/kg, ip administered 5 days after infection for 25 days measured after 3 days last dose; format: functional, organism-based; parameters: dose 50 mg/kg
# Outline: (§3)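 Female BALB/c mice, 5–6 weeks old, were infected iv via the tail vein with about 2.5 × 10⁵ CFU of H37Ra in PBS, 5 per group. From day 5, drug was given ip at 50 mg/kg, 5 days/week, for 25 treatment days, in 10% DMSO–saline or poly(ethylene glycol) methyl ether. Controls received diluent only. Three days after the last dose, lung, liver and spleen homogenates were plated on 7H11 agar at 37 °C for up to 4 weeks. Colony counts were done blinded.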
# [22] = system: Mycobacterium tuberculosis; test: Antitubercular activity against Mycobacterium tuberculosis H37Ra infected in BALB/c mouse assessed as reduction of CFU counts in liver at 50 mg/kg, ip administered 5 days after infection for 25 days measured after 3 days last dose; format: functional, organism-based; parameters: dose 50 mg/kg; outline: as §3
# [23] = system: Mycobacterium tuberculosis; test: Antitubercular activity against Mycobacterium tuberculosis H37Ra infected in BALB/c mouse assessed as reduction of CFU counts in spleen at 50 mg/kg, ip administered 5 days after infection for 25 days measured after 3 days last dose; format: functional, organism-based; parameters: dose 50 mg/kg; outline: as §3
# [24] = system: Mus musculus; test: Toxicity in Mycobacterium tuberculosis H37Ra infected in BALB/c mouse assessed as adverse effect at 50 mg/kg, ip administered 5 days after infection for 25 days; format: organism-based; parameters: dose 50 mg/kg, route intraperitoneal; conditions: in vivo
# Outline: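 BALB/c mice infected with H37Ra were given 50 mg/kg ip in 10% DMSO–saline from day 5 post-infection, 5 days/week, over 25 treatment days. They were monitored for weight loss and behavioural changes and examined by gross necropsy after euthanasia.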
# [25] = system: Staphylococcus epidermidis; test: Antibacterial activity against Staphylococcus epidermidis after 16 to 20 hrs by broth microdilution method; format: functional
# Outline: (§4)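 Broth microdilution MIC. Exponentially growing bacteria diluted in sterile liquid medium to a final inoculum of 1 × 10⁴ CFU/mL, cultured with serial compound dilutions for 16-20 h. MIC taken as the lowest inhibitory concentration.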
# [26] = system: Staphylococcus aureus; test: Antibacterial activity against Staphylococcus aureus after 16 to 20 hrs by broth microdilution method; format: functional; outline: as §4
# [27] = system: Streptococcus pyogenes; test: Antibacterial activity against Streptococcus pyogenes after 16 to 20 hrs by broth microdilution method; format: functional; outline: as §4
# [28] = system: Enterococcus faecalis; test: Antibacterial activity against Enterococcus faecalis after 16 to 20 hrs by broth microdilution method; format: functional; outline: as §4
# [29] = system: Listeria monocytogenes; test: Antibacterial activity against Listeria monocytogenes after 16 to 20 hrs by broth microdilution method; format: functional; outline: as §4
# [30] = system: Mycobacterium tuberculosis; test: Antitubercular activity against Mycobacterium tuberculosis H37Ra at 2.5 to 5 ug/ml after 6 days by microplate alamar blue assay; format: functional; outline: as §1
Structure (SMILES),MIC50 [1] [µg/mL],inhibition at 100 µg/mL [2] [%],inhibition at 50 µg/mL [3] [%],inhibition at 10 µg/mL [4] [%],inhibition at 1 µg/mL [5] [%],Activity [6],Activity [7],Activity [8],Activity [9],Activity [10],Activity [11],Activity [12],Activity [13],Activity [14],Activity [15],Activity [16],Activity [17],Activity [18],inhibition at 5 µg/mL [19] [%],CC50 at 48 h [20] [µg/mL],also measured
C(C#Cc1ccccn1)#Cc1ccccn1,< 1,100,100,100,80,Non-toxic,Non-toxic,inactive,inactive,inactive,inactive,inactive,inactive,inactive,inactive,inactive,inactive,inactive,,,
CCCc1ccc(C#Cc2c[nH]c(=O)[nH]c2=O)cc1,< 10,90,55,55,,Non-toxic,Non-toxic,inactive,inactive,inactive,inactive,inactive,inactive,inactive,inactive,inactive,inactive,inactive,0,> 100,
CO[C@H]1/C=C/O[C@@]2(C)Oc3c(C)c(O)c4c(O)c(c(/C=N/N5CCN(C)CC5)c(O)c4c3C2=O)NC(=O)/C(C)=C\C=C\[C@H](C)[C@H](O)[C@@H](C)[C@@H](O)[C@@H](C)[C@H](OC(C)=O)[C@@H]1C [RIFAMPIN],< 1,,,,100,,,,,,,,,,,,,,,,
O=c1[nH]cc(C#Cc2ccccn2)c(=O)[nH]1,5,90,70,60,,Non-toxic,Non-toxic,inactive,inactive,inactive,inactive,inactive,inactive,inactive,inactive,inactive,inactive,inactive,50,> 100,Activity [21]: Active; Activity [22]: Active; Activity [23]: Active; Activity [24]: Non-toxic
CCCCCC#Cc1c[nH]c(=O)[nH]c1=O,,,,,,,,,,,inactive,inactive,,,inactive,inactive,inactive,inactive,,,MIC90 [25]: 10 µg/mL; MIC90 [26]: 50 µg/mL; MIC90 [27]: 50 µg/mL; MIC90 [28]: 50 µg/mL; MIC90 [29]: 50 µg/mL
NNC(=O)c1ccncc1 [ISONIAZID],< 1,,,,100,,,,,,,,,,,,,,,,
N[C@@H]1CONC1=O [CYCLOSERINE],5,,,67,,,,,,,,,,,,,,,50,,Activity [21]: Active; Activity [22]: Active; Activity [23]: Active
O=c1[nH]c(=O)n([C@H]2C[C@H](O)[C@@H](CO)O2)cc1C#Cc1ccccn1,2.5,90,78,68,,Non-toxic,Non-toxic,inactive,inactive,inactive,inactive,inactive,inactive,inactive,inactive,inactive,inactive,inactive,,,inhibition (INH) [30]: 50%
Nc1nc(=O)n([C@H]2C[C@H](O)[C@@H](CO)O2)cc1C#Cc1ccccn1,2.5,90,90,70,,Non-toxic,Non-toxic,inactive,inactive,inactive,inactive,inactive,inactive,inactive,inactive,inactive,inactive,inactive,,,"inhibition (INH) [30]: 50%; Activity ([20]; huh-7, 48 h): Non-toxic; Activity [21]: Active; Activity [22]: Active; Activity [23]: Active; Activity [24]: Non-toxic"
CCCCCc1ccc(C#Cc2c[nH]c(=O)[nH]c2=O)cc1,10,90,50,50,,Non-toxic,Non-toxic,inactive,inactive,inactive,inactive,inactive,inactive,inactive,inactive,inactive,inactive,inactive,0,> 100,
